Sampled rows, rich in hits. Any-hit rate of the full collection: about 0.77%.
bIAP act – intestinal alkaline phosphatase (bovine) activation; 0.17% of 200,000 active; activation factor at 20 µM; purified bovine IAP, CDP-star luminescence, 30 min; hits give high values; fold of DMSO-control signal, blank-subtracted; AID 1016;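 active = activation factor of 2 or more at 20 µM, a signal rise over negative controls twice the positive control's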
hIAP block – blocks human intestinal alkaline phosphatase. 0.12% of 330,000 active. AID 2544. inhibition, % at 10 µM. purified IAP, CDP-Star luminescence, 30 min;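 active = inhibition reaching a set limit with compound at 10 µM in the primary screen, cut at about 35% in these data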
Target sequence (P09923 whole entry, looked up): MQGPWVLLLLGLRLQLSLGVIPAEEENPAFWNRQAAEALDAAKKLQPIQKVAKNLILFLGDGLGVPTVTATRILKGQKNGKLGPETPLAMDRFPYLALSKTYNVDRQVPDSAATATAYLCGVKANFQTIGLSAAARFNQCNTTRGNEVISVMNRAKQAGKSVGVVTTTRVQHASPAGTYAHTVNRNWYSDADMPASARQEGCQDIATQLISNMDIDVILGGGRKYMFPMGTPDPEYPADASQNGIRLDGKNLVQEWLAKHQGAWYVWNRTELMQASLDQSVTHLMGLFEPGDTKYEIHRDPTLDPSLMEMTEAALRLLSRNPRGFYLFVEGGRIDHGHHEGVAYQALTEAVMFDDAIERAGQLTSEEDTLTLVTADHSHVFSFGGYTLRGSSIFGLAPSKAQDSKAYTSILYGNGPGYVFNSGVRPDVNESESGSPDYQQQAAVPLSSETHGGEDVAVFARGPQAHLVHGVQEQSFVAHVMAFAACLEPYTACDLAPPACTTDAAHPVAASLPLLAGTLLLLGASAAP
mIAP activ – increases mouse intestinal alkaline phosphatase activity. activation factor at 10 µM. AID 2805. muIAP, CDP-Star luminescence, 30 min; hits give high values; 1 = vehicle-only enzyme signal, 0 = enzyme-free wells. 0.24% of 330,000 active;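 active = activation factor of at least 2 at 20 µM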
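also added = chemiluminescent substrate CDP-Star | test system = mouse IAP enzyme | signal = chemiluminescence readout | compound = DMSO-dissolved test compounds | incubation = 30 min at room temperature | benchmarks = DMSO wells, no-enzyme wells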
mIAP inh – mouse IAP inhibition; inhibition, % at 10 µM; 0.2% of 330,000 active; purified mouse IAP, CDP-Star luminescence, 30 min;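 active = inhibition of at least 40% at 10 µM in the primary screen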
hIAP act – human IAP activation. P09923. purified human IAP, CDP-Star luminescence, 30 min; hits give high values; 1 = vehicle-only enzyme, 0 = enzyme-free background. activation factor at 10 µM. 0.16% of 330,000 active. AID 2524;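 active = activation factor of the enzyme at least 2-fold when tested at 20 µM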
bIAP inhibitor – blocks bovine intestinal alkaline phosphatase activity; purified bovine IAP, CDP-star luminescence, 30 min; inhibition, % at 20 µM; 190,000 tested, under 10 active;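 active = over 50% inhibition of intestinal alkaline phosphatase at 20 µM in the single-dose screen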
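System: purified bovine intestinal alkaline phosphatase (IAP) enzyme; Input: IAP diluted 1/65,000,000 in the well; Measured by: CDP-star luminescence signal; Compound dosing: 20 µM single dose; Incubation: 30 min reaction at room temperature.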
hIAP act confirm – human IAP activation confirmation. AID 434926. shares compounds with hIAP act. activation (%Activity, negative = activation), % at 8.3 µM. purified IAP, CDP-Star luminescence, 30 min; hits give low values. 10% of 880 active;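 active = at least twofold enzyme activation in any of six single-dose repeats, which the averaged readout prints as negative percent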
Hits are given with their value; n = inactive; x = no result shown.

SMILES | bIAP act | hIAP block | mIAP activ | mIAP inh | hIAP act | bIAP inhibitor | others
COc1cccc(C2c3c(-c4ccccc4O)n[nH]c3C(=O)N2Cc2ccco2)c1 (centres undefined) | x | n | n | n | 2.1 | x | hIAP act confirm=n
NC(=O)c1cccc(CS(=O)(=O)c2ccc(Cl)cc2)c1 | x | n | n | n | n | x
O=C(Nc1ncn[nH]1)c1ccc(Cl)c(S(=O)(=O)N2CCCCCC2)c1 | n | n | n | n | 2.4 | n | hIAP act confirm=n
CCS(=O)(=O)Nc1cc2c3c(c1)CCC(=O)N3CCC2 | x | 37 | n | n | n | x | hIAP act confirm=n
CCCCN(C(=O)Cc1ccc(S(=O)(=O)N2CCOCC2)s1)c1c(N)n(CCCC)c(=O)[nH]c1=O | x | n | n | n | n | x
COc1cc(CNCc2ccccn2)ccc1OCc1ccc(Cl)c(Cl)c1 | 2.4 | n | n | n | n | n
CC(=O)NNc1ncnc2c1cnn2-c1ccc(C)c(C)c1 | n | n | n | n | 2.5 | n | hIAP act confirm=n
O=C(Nc1ccc(N2CCOCC2)cc1)c1ccc2nc(-c3ccco3)c(-c3ccco3)nc2c1 | n | n | n | n | n | n
O=C(NNC(=O)c1ccccc1O)c1cc2ccccc2o1 | x | n | n | n | 2.4 | x | hIAP act confirm=n
Nc1nc2c(F)c(F)c(F)cc2s1 | n | n | n | n | n | n
CCc1ccc(-c2cc(C(=O)N/N=C/c3ccccn3)[nH]n2)cc1 | n | n | n | n | n | n
CCc1ccc(-c2cc(C(=O)N/N=C/c3ccco3)[nH]n2)cc1 | n | n | n | n | n | n
O=C(CSc1ncn[nH]1)NNC(=O)c1ccccc1 | x | n | n | n | 2.23 | x | hIAP act confirm=n
CC1CC(=O)Nc2ccccc2N1C(=O)COc1cc(Cl)ccc1Cl (centres undefined) | x | n | n | n | n | x
CCCCN1/C(=C/c2ccc3ccccc3[n+]2CC)Sc2ccccc21 | n | n | n | n | n | n
O=C(CCCN1C(=O)/C(=C\c2cccs2)SC1=S)Nc1cccc(C(=O)O)c1 | n | n | n | n | n | n
Cc1ccc(S(=O)(=O)NCC(=O)NNC(=O)c2ccccc2Cl)cc1C | x | n | n | n | 2.2 | x | hIAP act confirm=n
C=CCNC(=S)NNC(=O)c1ccc(OCCCC)cc1 | n | n | n | n | 2.1 | n | hIAP act confirm=n
NC(=O)NC[C@@H]1CC[C@@H](Cc2ccc(-c3ccccc3)cc2)O1 | x | x | n | n | x | x
COC(=O)c1ccccc1N1C(=O)C2C(C1=O)[C@H]1C=C[C@@H]2C1 (some centres undefined) | n | n | n | 50.3 | n | n
CCCCC#Cc1cncc(C(=O)N/N=C/c2cccc(OC)c2)c1 | x | 40 | n | n | n | x | hIAP act confirm=n
COc1cc2c(cc1OC)[C@H](C)N(C(=S)Nc1ccc(F)cc1)CC2 | x | n | n | n | 2.3 | x | hIAP act confirm=n
Nc1c(N2CCCC2)cc(Cl)c2nonc12 | n | 35 | n | n | n | n | hIAP act confirm=n
CCN(CC(=O)Nc1c(F)cccc1F)C(=O)CCCc1cccs1 | x | n | n | n | n | x
CCCCN1C(=O)C(=O)c2cc(Cl)ccc21 | x | n | n | n | n | x
SMILES | bIAP act | hIAP block | mIAP activ | mIAP inh | hIAP act | bIAP inhibitor | others
O=C(Nc1cccc(F)c1)c1ccc(-c2ccccc2C(F)(F)F)o1 | n | x | x | x | x | n
Cc1cc2nc(C3CCN(Cc4nnnn4Cc4cccs4)CC3)[nH]c2cc1C | n | 37 | n | n | n | x | hIAP act confirm=n
N#Cc1c(-c2ccccc2)nc(N2CCCCCC2)[nH]c1=O | n | n | n | n | n | n
O=c1cc(-c2ccc(O)cc2)oc2c1ccc1ccccc12 | x | n | n | n | n | x
Cc1nc(S/C(=C/c2ccc(-c3ccc(Cl)cc3)o2)C(=O)O)n[nH]1 | n | n | n | n | 2.2 | n | hIAP act confirm=-88.7
COC(=O)c1nnn(-c2nonc2N)c1CSc1nc2ccccc2o1 | n | n | n | n | 3.3 | n | hIAP act confirm=n
CCNC(=O)Cc1c(OC)ccc2cc(Br)ccc12 | n | 43 | n | n | n | n | hIAP act confirm=n
Cc1cccc(NC(=S)NC2CC3CCCC(C2)N3Cc2cccs2)c1 (centres undefined) | n | n | 5.9 | n | n | n
CC(C)(C)OC(=O)C[C@@H]1C/C=C\C[C@H](CC(=O)N[C@@H](CO)Cc2ccccc2)C(=O)N[C@H](C(C)(C)C)COC1=O | x | n | n | n | n | x
Cc1ccc(/C=C2\SC(=S)N(C3CCS(=O)(=O)C3)C2=O)o1 (centres undefined) | n | n | n | n | n | n
COc1ccc(CNC[C@@H](CCCCN(C)Cc2ccc(OC)cc2)N2C[C@H](c3ccccc3)N(CCc3ccc(Cl)c(Cl)c3)C(=O)C2=O)cc1 | 6.6 | n | n | n | n | n
Cc1ccc(NC(=O)CCN2CCOCC2)cc1C | x | n | n | n | n | x
Cc1ccc(CN(C)C(=O)c2cccc(S(=O)(=O)N3CCc4ccccc4C3)c2)o1 | x | n | n | n | n | x
CCCOc1ccc(C(=O)NNC(=S)NC(=O)c2ccccc2[N+](=O)[O-])cc1 | x | n | n | n | 2.1 | x | hIAP act confirm=n
O=C(Nc1cccc(-c2cccc(F)c2)c1)C1CCN(CC2CCOC2)CC1 (centres undefined) | x | n | n | n | n | x
O=C1Nc2ccccc2/C1=N\N=C\c1ccc(O)c(O)c1 | x | 35 | n | n | n | x | hIAP act confirm=n
COc1ccc(NC(=O)CSc2nnc(-c3ccco3)c(-c3ccco3)n2)cc1OC | x | n | n | n | n | x
Cc1ccc(/C=N/NC(=O)c2cc(-c3ccc(C)o3)[nH]n2)cc1 | x | n | n | n | 2.1 | x | hIAP act confirm=n
Cc1nn(CC(=O)O)c(C)c1NC(=O)c1cccs1 | x | 42 | n | n | n | x | hIAP act confirm=n
Cc1cccc(C(=O)NNc2ncnc3c2cnn3C)c1 | n | n | n | n | 2.13 | n
O=C1c2[nH]nc(-c3ccccc3O)c2C(c2cccc(Cl)c2)N1Cc1ccco1 (centres undefined) | n | n | n | n | 2.3 | n | hIAP act confirm=n
Cc1ccc(C(=O)C2CCN(CC(=O)NC3CCCC3)CC2)cc1 | x | n | n | n | n | x
COc1ccc(OCC(=O)Nc2ccc(N3CCN(C(=O)c4ccccc4)CC3)c(Cl)c2)cc1 | x | n | n | n | n | x
Cc1cc(C(=O)Nc2ccccc2Cl)c2ccccc2n1 | x | 38 | n | n | n | x | hIAP act confirm=n
CCn1nc(NS(=O)(=O)c2ccccc2)c2cc3ccc(C)cc3nc21 | x | 39 | n | n | n | x | hIAP act confirm=n
CCn1c2ccccc2c2cc(/C=N/n3c(-c4cc(C)[nH]n4)n[nH]c3=S)ccc21 | x | n | n | n | 2.1 | x | hIAP act confirm=n
CC(C)CNC(=S)NC1CC2CCCC(C1)N2Cc1ccco1 (centres undefined) | n | n | n | n | n | n
CCN1/C(=C/c2ccc3ccccc3[n+]2CC)C=Cc2ccccc21 | n | 36.4 | n | n | n | x | hIAP act confirm=n
COc1ccccc1CC(Cc1nc2ccccc2[nH]1)c1nc2ccccc2[nH]1 (centres undefined) | 3.6 | n | n | n | n | n
O=C(O)COn1c(-c2ccc(Cl)cc2)nc2ccc(Cl)cc21 | n | n | n | n | 2.2 | n | hIAP act confirm=n

From PubChem
